Results taken from article PMC12749539 (Scientific Reports, 2025).

Experiments:
ZIKV = conditions: read-out: previously reported EC50; anti-ZIKV; cited from earlier work
[1] = system: Zika virus (ZIKV) MR766 strain; assay: EC50 dose-response in ZIKV-infected Vero cells; assay type: cell-based; conditions: CC50/EC50, Vero cells
Summary of the method: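 Vero CCL-81 monolayers were seeded at 1.2 × 10⁶ cells per plate one day before. Serial dilutions of test compound in DMEM (methods: 50–0.2 µM; legend: 0.2–100 µM) were added together with ZIKV MR766 at 100 TCID50/mL. Plates were held 6 days at 37 °C and 5% CO2, with virus and cell controls. Crystal violet read viability. EC50 came from four-parameter logistic fit of triplicate data. SI = CC50/EC50.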

[2] = CC50 cytotoxicity in uninfected Vero cells; assay type: cell-based; conditions: African green monkey
Summary of the method: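 Vero CCL-81 cells in DMEM with 10% FBS were seeded at 1.2 × 10⁶ cells per plate one day ahead. Uninfected monolayers were exposed to serial dilutions of test compound in DMEM (50–0.2 µM) for 6 days at 37 °C and 5% CO2. Viability was read by crystal violet staining. CC50 came from four-parameter logistic nonlinear regression of triplicate data, with 95% CIs from log-transformed estimates.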

Row | Compound | EC50 (ZIKV) | selectivity index (SI) [1] | CC50 at 6 days [2]
1 | COC1=C[C@]23CCCN2CCc2cc4c(cc2[C@@H]3[C@@H]1O)OCO4 [Cephalotaxine] | 40 µM | – | –
2 | CCCCC(CC)COC(=O)CC(C(=O)OCC(CC)CCCC)S(=O)(=O)O (stereo not drawn) [Docusate Sodium] | – | 3.49 | 8.19 µM
